# Bioassay records from PubChem BioAssay.
# CHOP inh: blocks CHOP induction under ER stress | CHO-K1 CHOP-promoter luciferase, tunicamycin-induced, 15-18 h | inhibition, % at 10 µM | 220,000 compounds, 3.8% hits;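 active = compounds that reduced the stress-induced luciferase reporter signal by more than about 70% of percent inhibition, limit read from the data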;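 also: 0% = tunicamycin plus vehicle and 100% = wells without tunicamycin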
# Mdm2 ligase inh: Mdm2 E3 ligase (human) inhibition; cell-based MDM2 ubiquitination luciferase reporter, 2 h; 0 = plate control, 100 = twice control, blank-subtracted; AID 1230; 210,000 compounds, 0.11% hits; signal enhancement, % at 5 µM; Q00987;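 active = signal enhancement of 30% or more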;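 also: luminescence tracks abundance of the self-degrading MDM2-luciferase fusion protein; higher signal means inhibition of MDM2 E3 ligase activity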
#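 System: stable MDM2–luciferase fusion reporter cells / Input: 2000 cells seeded into each well / Schedule: 4 h settle plus 2 h compound, 37 °C / Compound: single-point 5 µM / Buffer or medium: cells held in DMEM / Benchmarks: control and blank well means / Evaluation: percent signal gain over controls, blank-subtracted / Measured by: luciferase luminescence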
# S1P3 antagonist: blocks the human S1P3 receptor; Q99500; CHO S1P3 NFAT-BLA reporter, FRET fluorescence, antagonist mode; inhibition, % at 4.98 µM; 170,000 compounds, 0.27% hits; AID 485;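 active = inhibition above the plate cutoff, the mean inhibition of test wells on that plate plus 3 SD, cut at about 28% in these data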;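 also: cells challenged with S1P at its EC80 of 0.8 µM; blue over green emission ratio from cleaved BLA substrate after 4 h stimulation; 0% = S1P-stimulated wells and 100% = unstimulated DMSO-only wells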
# Target sequence (Q99500 whole entry, looked up): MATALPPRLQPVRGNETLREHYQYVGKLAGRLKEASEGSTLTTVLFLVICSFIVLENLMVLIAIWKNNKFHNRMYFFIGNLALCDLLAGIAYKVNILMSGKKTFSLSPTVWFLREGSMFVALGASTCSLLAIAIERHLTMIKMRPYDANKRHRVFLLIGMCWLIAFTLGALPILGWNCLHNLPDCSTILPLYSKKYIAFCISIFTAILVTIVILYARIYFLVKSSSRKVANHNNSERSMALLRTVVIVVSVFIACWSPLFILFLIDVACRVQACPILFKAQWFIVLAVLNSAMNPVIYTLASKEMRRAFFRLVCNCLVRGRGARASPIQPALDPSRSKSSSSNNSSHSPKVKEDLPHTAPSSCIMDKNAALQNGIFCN
# Hsp70 act: transcriptional activators of Hsp70; HeLa Hsp70 promoter luciferase reporter, luminescence; scaled: vehicle 0, proteasome-inhibitor control 100%; activation, % at 10 µM; 200,000 compounds, 0.04% hits; AID 1203;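 active = activation above the mean across all tested compounds plus 3 SD, cutoff set per campaign, cut at about 5.5% in these data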;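 also: 100% = MG132 at 30 µM as the positive control and 0% = DMSO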
# CHOP confirm: confirmation of CHOP induction inhibitors. shares compounds with CHOP inh. 2,100 compounds, 45% hits. inhibition, % at 10 µM. CHO-CHOP promoter luciferase reporter, tunicamycin-induced, luminescence;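 active = mean of three repeat readings of reporter signal inhibition above a set limit, cut at about 70% in these data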;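 also: 0% = tunicamycin plus vehicle and 100% = wells lacking tunicamycin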
# * hit, by the source's call; · = no result given. Compounds with a hit are over-represented: about 4% of the library has one in this group of screens.
SMILES,CHOP inh,Mdm2 ligase inh,S1P3 antagonist,Hsp70 act,CHOP confirm
CCOc1ccc(/C=C/C2=Cc3c(sc(NC(=O)CSc4n[nH]c(N)n4)c3C#N)C(C)(C)C2)cc1,108.7*,-5.5,·,-0.2,115.6*
Nc1nc(Cl)nc2c1ncn2[C@@H]1O[C@H](COP(=O)(O)OP(=O)(O)OP(=O)(O)O)[C@H](O)C1O (some centres not stated),3.3,·,·,·,·
Cn1c(N)c(C(=O)COc2ccc(C#N)cc2)c(=O)n(C)c1=O,4.6,-2.7,-7.2,-0.2,·
Cc1ccc(CNC(=O)c2ccc(N3CCCC3=O)cc2)cc1,-6.6,3.5,·,0.1,·
N#C/C(=C(/O)COC(=O)CCCNC(=O)c1ccc(Cl)cc1)c1nc2ccccc2[nH]1,-5.3,-10.3,-19.3,0.1,·
CC(=O)/C=C/n1c(=S)oc2ccccc21,106.1*,51.3*,10.6,0.6,115.8*
O=C(CCl)Nc1cc(-c2ccccc2)nn1-c1ccccc1,·,-5.6,·,0.0,83.4*
COCCNC(=O)c1ccccc1NC(=O)Cc1ccccc1,18.1,-3.3,-11.6,-0.1,·
C=CCn1c(N2CCN(c3ccc(OC)cc3)CC2)nc2c1c(=O)[nH]c(=O)n2C,-2.8,·,2.8,-0.2,·
Fc1cc(F)c(C2SCCN2C(=S)Nc2cccc(C(F)(F)F)c2)c(F)c1 (configuration not stated),-2.5,-12.5,-1.2,·,·
CS(=O)(=O)c1nc(-c2ccccc2)cc(C(F)(F)F)n1,·,14.8,·,-0.1,116.7*
O=C(Nc1cccnc1)C(Cc1ccccc1)n1cccc1 (configuration not stated),-51.5,-2.2,11.7,-0.2,·
CCOc1cc(S(=O)(=O)Nc2ccc(CC)cc2)ccc1Cl,103.6*,-23.0,·,-0.2,111.2*
CC1=NNC(=O)/C1=C\c1cn(-c2ccccc2)nc1-c1ccc(F)cc1,105.8*,-15.5,-2.2,0.3,118.6*
S=c1[nH]nc(-c2ccc(Cl)cc2)n1CCCN1CCOCC1,16.2,-6.0,3.0,-0.2,·
CC(=O)N(C1=C(Cl)C(=O)c2ccccc2C1=O)C1CCCCC1,102.4*,-85.3,-7.4,·,113.2*
Cc1ccc2nc(NC(=O)c3ccc4ncsc4c3)sc2c1,102.7*,-23.0,·,-0.1,-13.2
COc1cc(/C=C2/C(=O)c3cccc([N+](=O)[O-])c3C2=O)c(Br)cc1O,107.3*,-14.5,4.7,-0.3,4.0
COc1ccc(-c2cc3ncc(C(C)=O)c(C)n3n2)cc1,-4.7,-17.2,-6.4,-0.2,·
CC(C)c1ccc(O)c(NC(=S)NC(=O)CCc2ccccc2)c1,106.3*,-15.0,-11.0,-0.6,110.1*
CCNS(=O)(=O)c1ccc(NC(=S)NCC2CCCO2)cc1 (configuration not stated),15.1,-2.9,7.9,0.3,·
CCC(C)[C@H](NC(=O)OC(C)(C)C)C(=O)N/N=C/C1=Cc2ccccc2OC1 (some centres not stated),105.8*,-13.9,·,0.1,39.9
CC1=CC(=O)C=C(C)C1=NOC(=O)/C=C\c1ccccc1,101.0*,-12.1,-3.7,-0.4,-89.8
C[C@H](c1ccccc1)n1nnc(COCc2ccccc2)c1C#CCOCc1ccccc1,8.9,27.3,·,·,·
Cn1cccc1/C=C1\SC(=O)N(CC(=O)Nc2ccc(Cl)cc2)C1=O,100.7*,-4.1,·,-0.2,0.9
SMILES,CHOP inh,Mdm2 ligase inh,S1P3 antagonist,Hsp70 act,CHOP confirm
CC(=O)c1ccc(N2CCC(c3cc(-c4ccc(Cl)cc4)n[nH]3)CC2)c([N+](=O)[O-])c1,60.7,-13.3,·,-0.4,·
NS(=O)(=O)c1ccc(CCNC(=O)CSc2nc3ccccc3c(=O)n2CCC(=O)N2CCCCC2)cc1,12.3,1.0,-3.4,-0.4,·
O=S(=O)(/N=C(\Sc1ccc(Cl)cc1)c1ccccc1)c1ccccc1,102.5*,-19.4,·,-0.3,35.3
Cc1ccccc1C(=O)NNC(=O)CSc1nnc(C)n1-c1ccccc1,11.2,-5.8,2.0,-0.3,·
O=C(NC1(C(F)(F)F)N=C2SCCN2C1=O)c1ccccc1F (configuration not stated),3.5,-5.1,-14.3,·,·
C(=N\n1cnnc1)/c1cccc(Oc2ccccc2)c1,29.1,-13.9,·,-0.1,·
COC(=O)c1c(NC(=O)C(C)(C)C)sc2c1C(C(=O)OC)CC2 (configuration not stated),30.0,-6.5,·,0.1,·
Cc1ccc(CNCC(O)(c2ccccc2)c2ccc(Cl)cc2)cc1 (configuration not stated),99.2*,-17.3,-3.3,-0.3,134.7*
